In ChEMBL document CHEMBL1154837, “Identification of antibacterial and antifungal pharmacophore sites for potent bacteria and fungi inhibition: indolenyl sulfonamide derivatives” (Eur J Med Chem, 2010):
Values after ≈ are worked out from the molar mass of the structure shown.

Tests used:
Pseudomonas aeruginosa = assay: Antimicrobial activity against Pseudomonas aeruginosa at 1 mg/ml by agar-well diffusion method; assay type: functional; details: read-out: IZ
Summary of the method: (§1)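 Agar-well diffusion on nutrient agar. The surface was swabbed with 2–8 h old inocula of about 10^4–10^6 CFU/mL. Wells were 6 mm across and at least 24 mm apart. Each well received sample at 1 mg/mL in DMSO. DMSO served as negative control and imipenem as positive control. Plates were incubated at 37 °C for 24 h, and the diameter of the complete-inhibition zone was measured in mm.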

Staphylococcus aureus = assay: Antimicrobial activity against Staphylococcus aureus at 1 mg/ml by agar-well diffusion method; assay type: functional; details: read-out: IZ; summary of the method: as §1
Bacillus subtilis [1] = assay: Antimicrobial activity against Bacillus subtilis at 1 mg/ml by agar-well diffusion method; assay type: functional; details: read-out: IZ; summary of the method: as §1
Escherichia coli [2] = assay: Antimicrobial activity against Escherichia coli at 1 mg/ml by agar-well diffusion method; assay type: functional; details: read-out: IZ; summary of the method: as §1
Salmonella enterica [3] = assay: Antimicrobial activity against Salmonella typhi at 1 mg/ml by agar-well diffusion method; assay type: functional, Salmonella enterica subsp. enterica serovar Typhi; details: read-out: IZ
Summary of the method: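 Agar-well diffusion on nutrient agar. Plates were swabbed with 2–8 h old inoculum at about 10^4–10^6 CFU/mL, and 6 mm wells were cut at least 24 mm apart. Test sample 1 mg/mL in DMSO. DMSO served as negative control and imipenem as positive control. Plates were incubated at 37 °C for 24 h, and the diameter of complete-inhibition zones was measured (mm).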

Shigella flexneri [4] = assay: Antimicrobial activity against Shigella flexneri at 1 mg/ml by agar-well diffusion method; assay type: functional; details: read-out: IZ; summary of the method: as §1
Fusarium solani [5] = assay: Antimicrobial activity against Fusarium solani at 200 ug/ml after 7 days; assay type: functional; details: 168 h
Summary of the method: (§2)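 Sabouraud dextrose agar was seeded with fungal spore suspension at 10^5 cfu/mL and poured into Petri plates. Discs soaked with compound at 200 µg/mL in DMSO were placed on the agar surface. Plates were incubated at 32 °C for seven days. Results were recorded as % inhibition, with miconazole and amphotericin B as reference drugs.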

Aspergillus flavus = assay: Antimicrobial activity against Aspergillus flavus at 200 ug/ml after 7 days; assay type: functional; details: 168 h; summary of the method: as §2
Candida albicans [6] = assay: Antimicrobial activity against Candida albicans at 200 ug/ml after 7 days; assay type: functional; details: 168 h; summary of the method: as §2
Nakaseomyces glabratus [7] = assay: Antimicrobial activity against Candida glabrata at 200 ug/ml after 7 days; assay type: functional; details: 168 h; summary of the method: as §2
Shigella flexneri [8] = assay: Antimicrobial activity against Shigella flexneri after 24 hrs by disk diffusion assay; assay type: functional
Summary of the method: (§3)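 MIC by disc diffusion, using discs prepared with 10, 25, 50 and 100 µg/mL of compound.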

Bacillus subtilis [9] = assay: Antimicrobial activity against Bacillus subtilis after 24 hrs by disk diffusion assay; assay type: functional; summary of the method: as §3
Salmonella enterica [10] = assay: Antimicrobial activity against Salmonella typhi after 24 hrs by disk diffusion assay; assay type: functional, Salmonella enterica subsp. enterica serovar Typhi
Escherichia coli [11] = assay: Antimicrobial activity against Escherichia coli after 24 hrs by disk diffusion assay; assay type: functional; summary of the method: as §3
Microsporum canis = assay: Antimicrobial activity against Microsporum canis after 7 days; assay type: functional
Fusarium solani [12] = assay: Antimicrobial activity against Fusarium solani after 7 days; assay type: functional
Candida albicans [13] = assay: Antimicrobial activity against Candida albicans after 7 days; assay type: functional
Trichophyton longifusum = assay: Antimicrobial activity against Trichophyton longifusum after 7 days; assay type: functional
Nakaseomyces glabratus [14] = assay: Antimicrobial activity against Candida glabrata after 7 days; assay type: functional

With NS(=O)(=O)c1ccc(/N=C/c2c[nH]c3ccccc23)cc1 the zone of inhibition at 1000 µg/mL (Pseudomonas aeruginosa) was 19 mm, the zone of inhibition at 1000 µg/mL (Staphylococcus aureus) was 18 mm and the zone of inhibition at 1000 µg/mL (Bacillus subtilis [1]) was 20 mm. For the same molecule, the zone of inhibition at 1000 µg/mL (Escherichia coli [2]) was 21 mm, the zone of inhibition at 1000 µg/mL (Salmonella enterica [3]) was 20 mm and the zone of inhibition at 1000 µg/mL (Shigella flexneri [4]) was 18 mm. It also gave a growth inhibition at 200 µg/mL (Fusarium solani [5]) of 43%, a growth inhibition at 200 µg/mL (Aspergillus flavus) of 55% and a growth inhibition at 200 µg/mL (Candida albicans [6]) of 40%. The growth inhibition at 200 µg/mL (Nakaseomyces glabratus [7]) was 25%.

In the case of N=C(N)NS(=O)(=O)c1ccc(/N=C/c2c[nH]c3ccccc23)cc1, the zone of inhibition at 1000 µg/mL (Pseudomonas aeruginosa) is reported as 18 mm, the zone of inhibition at 1000 µg/mL (Staphylococcus aureus) is reported as 22 mm and the MIC (Shigella flexneri [8]) is reported as 146 µM (≈ 50 µg/mL). It also gave an MIC (Bacillus subtilis [9]) of 146 µM (≈ 50 µg/mL), a zone of inhibition at 1000 µg/mL (Bacillus subtilis [1]) of 23 mm and an MIC (Salmonella enterica [10]) of 293 µM (≈ 100 µg/mL). It also gave a zone of inhibition at 1000 µg/mL (Escherichia coli [2]) of 23 mm, a zone of inhibition at 1000 µg/mL (Salmonella enterica [3]) of 23 mm and a zone of inhibition at 1000 µg/mL (Shigella flexneri [4]) of 22 mm. For the same molecule, the growth inhibition at 200 µg/mL (Fusarium solani [5]) was 35%, the growth inhibition at 200 µg/mL (Aspergillus flavus) was 30% and the growth inhibition at 200 µg/mL (Candida albicans [6]) was 35%. It also gave a growth inhibition at 200 µg/mL (Nakaseomyces glabratus [7]) of 55%.

Molecule O=S(=O)(Nc1nccs1)c1ccc(/N=C/c2c[nH]c3ccccc23)cc1 has a zone of inhibition at 1000 µg/mL (Pseudomonas aeruginosa) of 20 mm, a zone of inhibition at 1000 µg/mL (Staphylococcus aureus) of 23 mm and an MIC (Escherichia coli [11]) of 262 µM (≈ 100 µg/mL). It also gave an MIC (Shigella flexneri [8]) of 131 µM (≈ 50 µg/mL), a zone of inhibition at 1000 µg/mL (Bacillus subtilis [1]) of 24 mm and an MIC (Salmonella enterica [10]) of 262 µM (≈ 100 µg/mL). For the same molecule, the zone of inhibition at 1000 µg/mL (Escherichia coli [2]) was 24 mm, the zone of inhibition at 1000 µg/mL (Salmonella enterica [3]) was 23 mm and the zone of inhibition at 1000 µg/mL (Shigella flexneri [4]) was 23 mm. For the same molecule, the growth inhibition at 200 µg/mL (Fusarium solani [5]) was 80%, the growth inhibition at 200 µg/mL (Aspergillus flavus) was 30% and the growth inhibition at 200 µg/mL (Candida albicans [6]) was 40%. The growth inhibition at 200 µg/mL (Nakaseomyces glabratus [7]) was 60%.

Molecule Cc1cc(NS(=O)(=O)c2ccc(/N=C/c3c[nH]c4ccccc34)cc2)no1 has a zone of inhibition at 1000 µg/mL (Pseudomonas aeruginosa) of 17 mm, a zone of inhibition at 1000 µg/mL (Staphylococcus aureus) of 19 mm and an MIC (Bacillus subtilis [9]) of 263 µM (≈ 100 µg/mL). For the same molecule, the zone of inhibition at 1000 µg/mL (Bacillus subtilis [1]) was 23 mm, the zone of inhibition at 1000 µg/mL (Escherichia coli [2]) was 22 mm and the zone of inhibition at 1000 µg/mL (Salmonella enterica [3]) was 19 mm. The zone of inhibition at 1000 µg/mL (Shigella flexneri [4]) was 20 mm, the growth inhibition at 200 µg/mL (Fusarium solani [5]) was 45% and the growth inhibition at 200 µg/mL (Aspergillus flavus) was 45%. The growth inhibition at 200 µg/mL (Candida albicans [6]) was 25% and the growth inhibition at 200 µg/mL (Nakaseomyces glabratus [7]) was 40%.

Cc1noc(NS(=O)(=O)c2ccc(/N=C/c3c[nH]c4ccccc34)cc2)c1C showed a zone of inhibition at 1000 µg/mL (Pseudomonas aeruginosa) of 19 mm, a zone of inhibition at 1000 µg/mL (Staphylococcus aureus) of 20 mm and a zone of inhibition at 1000 µg/mL (Bacillus subtilis [1]) of 17 mm. For the same molecule, the zone of inhibition at 1000 µg/mL (Escherichia coli [2]) was 23 mm, the zone of inhibition at 1000 µg/mL (Salmonella enterica [3]) was 20 mm and the zone of inhibition at 1000 µg/mL (Shigella flexneri [4]) was 19 mm. For the same molecule, the growth inhibition at 200 µg/mL (Fusarium solani [5]) was 65%, the growth inhibition at 200 µg/mL (Aspergillus flavus) was 55% and the growth inhibition at 200 µg/mL (Candida albicans [6]) was 45%. For the same molecule, the growth inhibition at 200 µg/mL (Nakaseomyces glabratus [7]) was 55%.

O=S(=O)(Nc1ncccn1)c1ccc(/N=C/c2c[nH]c3ccccc23)cc1 gave a zone of inhibition at 1000 µg/mL (Pseudomonas aeruginosa) of 20 mm, a zone of inhibition at 1000 µg/mL (Staphylococcus aureus) of 19 mm and a zone of inhibition at 1000 µg/mL (Bacillus subtilis [1]) of 19 mm. It also gave a zone of inhibition at 1000 µg/mL (Escherichia coli [2]) of 19 mm, a zone of inhibition at 1000 µg/mL (Salmonella enterica [3]) of 17 mm and a zone of inhibition at 1000 µg/mL (Shigella flexneri [4]) of 18 mm. It also gave a growth inhibition at 200 µg/mL (Fusarium solani [5]) of 70%, a growth inhibition at 200 µg/mL (Aspergillus flavus) of 25% and a growth inhibition at 200 µg/mL (Candida albicans [6]) of 35%. The growth inhibition at 200 µg/mL (Nakaseomyces glabratus [7]) was 20%.

In the case of Cc1cc(C)nc(NS(=O)(=O)c2ccc(/N=C/c3c[nH]c4ccccc34)cc2)n1, the zone of inhibition at 1000 µg/mL (Pseudomonas aeruginosa) is reported as 20 mm, the zone of inhibition at 1000 µg/mL (Staphylococcus aureus) is reported as 23 mm and the MIC (Escherichia coli [11]) is reported as 123 µM (≈ 50 µg/mL). It also gave a zone of inhibition at 1000 µg/mL (Bacillus subtilis [1]) of 18 mm, an MIC (Salmonella enterica [10]) of 247 µM (≈ 100 µg/mL) and a zone of inhibition at 1000 µg/mL (Escherichia coli [2]) of 24 mm. The zone of inhibition at 1000 µg/mL (Salmonella enterica [3]) was 22 mm, the zone of inhibition at 1000 µg/mL (Shigella flexneri [4]) was 19 mm and the growth inhibition at 200 µg/mL (Fusarium solani [5]) was 75%. It also gave a growth inhibition at 200 µg/mL (Aspergillus flavus) of 55%, a growth inhibition at 200 µg/mL (Candida albicans [6]) of 60% and a growth inhibition at 200 µg/mL (Nakaseomyces glabratus [7]) of 28%.

For C[C@@H](O)[C@H]1C(=O)N2C(C(=O)O)=C(SCCNC=N)C[C@H]12 [IMIPENEM ANHYDROUS], the zone of inhibition at 1000 µg/mL (Pseudomonas aeruginosa) was 26 mm, the zone of inhibition at 1000 µg/mL (Staphylococcus aureus) was 30 mm and the zone of inhibition at 1000 µg/mL (Bacillus subtilis [1]) was 28 mm. It also gave a zone of inhibition at 1000 µg/mL (Escherichia coli [2]) of 30 mm, a zone of inhibition at 1000 µg/mL (Salmonella enterica [3]) of 27 mm and a zone of inhibition at 1000 µg/mL (Shigella flexneri [4]) of 27 mm.

Work on Clc1ccc(COC(Cn2ccnc2)c2ccc(Cl)cc2Cl)c(Cl)c1 (stereo not given) [MICONAZOLE] yielded an MIC (Microsporum canis) of 236 µM (≈ 98.4 µg/mL), an MIC (Fusarium solani [12]) of 176 µM (≈ 73.3 µg/mL) and an MIC (Candida albicans [13]) of 266 µM (≈ 111 µg/mL). For the same molecule, the MIC (Trichophyton longifusum) was 168 µM (≈ 70 µg/mL) and the MIC (Nakaseomyces glabratus [14]) was 266 µM (≈ 111 µg/mL).
